As a reminder, the inhibition is how much of the control response was suppressed. In general, EC50 refers to the concentration that produces a half-maximal response.

In test [1] the test system is Botryosphaeria berengeriana. The test can be described thus: Fungicidal activity against Botryosphaeria berengeriana assessed as inhibition of mycelium growth at 50 ug/mL by mycelium growth rate method. The format is functional. The gist of the method: (§1)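 Mycelium growth rate method: colony diameters measured once mycelia had grown completely, and the relative inhibition rate (%) calculated from the diameters by formula. Phenazine-1-carboxylic acid ran as control. Values are the average of three replicate results.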

The subject of test [2] is Fusarium oxysporum. The test can be described thus: Fungicidal activity against Fusarium oxysporum assessed as inhibition of mycelium growth at 50 ug/mL by mycelium growth rate method. The format is functional. The gist of the method:
as §1

The test system of test [3] is Botryosphaeria berengeriana. The test can be described thus: Fungicidal activity against Botryosphaeria berengeriana assessed as inhibition of mycelium growth by mycelium growth rate method. The format is functional, organism-based. The gist of the method:
as §1

For test [4], the system named is Alternaria solani. As to the kind of experiment: Fungicidal activity against Alternaria solani assessed as inhibition of mycelium growth by mycelium growth rate method. The class given is functional, organism-based. The gist of the method:
as §1

Test [5] deals with Fusarium graminearum. The test can be described thus: Fungicidal activity against Fusarium graminearum assessed as inhibition of mycelium growth at 50 ug/mL by mycelium growth rate method. The class given is functional. The gist of the method: as §1
The subject of test [6] is Fusarium oxysporum. The test can be described thus: Fungicidal activity against Fusarium oxysporum assessed as inhibition of mycelium growth by mycelium growth rate method. The format is functional, organism-based. In short, it runs like this: as §1
Test [7] has as its system Mycosphaerella arachidis. The test can be described thus: Fungicidal activity against Mycosphaerella arachidis assessed as inhibition of mycelium growth at 50 ug/mL by mycelium growth rate method. The format is functional. The gist of the method:
as §1

Test [8] has as its system Mycosphaerella arachidis. As to the kind of experiment: Fungicidal activity against Mycosphaerella arachidis assessed as inhibition of mycelium growth by mycelium growth rate method. The format is functional, organism-based. The gist of the method:
as §1

Test [9] deals with Fusarium graminearum. As to the kind of experiment: Fungicidal activity against Fusarium graminearum assessed as inhibition of mycelium growth by mycelium growth rate method. The class given is functional, organism-based. The gist of the method:
as §1

Test [10] relates to Alternaria solani. As to the kind of experiment: Fungicidal activity against Alternaria solani assessed as inhibition of mycelium growth at 50 ug/mL by mycelium growth rate method. The class given is functional. The gist of the method: as §1

In brackets after ≈: the same amount, converted by molar mass. Where only a bound is given, the exact number is not on record here.

Regarding `CCOC(=O)c1cccc2nc3c(N)cccc3nc12`, the inhibition at 50 µg/mL in test [1] amounted to 100%; in the test on Fusarium oxysporum [2] it was 33.3%; in the test with Fusarium graminearum [5], 41.8%; in the test on Mycosphaerella arachidis [7], 32%; in the test with Alternaria solani [10] it was 51%. The EC50 was 4.44 µg/mL (≈ 16.6 µM) in test [3]; 40.1 µg/mL (≈ 150 µM) in the test with Alternaria solani [4]; over 50 µg/mL in the test on Fusarium oxysporum [6]; over 50 µg/mL in the test with Mycosphaerella arachidis [8]; over 50 µg/mL in the test on Fusarium graminearum [9].

In the case of `CCCOC(=O)c1cccc2nc3c(N)cccc3nc12`, the inhibition at 50 µg/mL in test [1] was 57.1%; in the test on Fusarium oxysporum [2], 36.7%; with Fusarium graminearum [5] it was 43.6%; in the test with Mycosphaerella arachidis [7], 30%; in the test with Alternaria solani [10], 46.7%.

With `CCCCOC(=O)c1cccc2nc3c(N)c([N+](=O)[O-])cc([N+](=O)[O-])c3nc12`, the inhibition at 50 µg/mL in [1] was found to be 42.9%; with Fusarium oxysporum [2], 24%; in the test on Fusarium graminearum [5], 53%; in the test with Mycosphaerella arachidis [7], 5.6%; in the test on Alternaria solani [10], 17.4%.

Regarding `O=C(O)c1cccc2nc3ccccc3nc12` [PHENAZINE-1-CARBOXYLIC ACID], the inhibition at 50 µg/mL in [1] amounted to 100%; in the test with Fusarium oxysporum [2], 65.4%; with Fusarium graminearum [5] it was 43.1%; in the test on Mycosphaerella arachidis [7], 92.3%; in the test with Alternaria solani [10], 100%. Further, the concentration giving a half-maximal response (EC50) was 3.58 µg/mL (≈ 16 µM) in test [3]; 18.5 µg/mL (≈ 82.5 µM) in the test with Alternaria solani [4]; 14.9 µg/mL (≈ 66.5 µM) with Fusarium oxysporum [6]; 13.2 µg/mL (≈ 58.9 µM) in the test on Mycosphaerella arachidis [8]; over 50 µg/mL in the test with Fusarium graminearum [9].

Regarding `COC(=O)c1cccc2nc3c(N)cccc3nc12`, the inhibition at 50 µg/mL in test [1] was 100%; in the test on Fusarium oxysporum [2] it was 40%; in the test on Fusarium graminearum [5], 36.3%; in the test with Mycosphaerella arachidis [7], 26.9%; with Alternaria solani [10] it was 100%. Besides, the EC50 is 3 µg/mL (≈ 11.8 µM) in [3]; 20.5 µg/mL (≈ 81.1 µM) in the test on Alternaria solani [4]; over 50 µg/mL in the test with Fusarium oxysporum [6]; over 50 µg/mL in the test on Mycosphaerella arachidis [8]; over 50 µg/mL in the test on Fusarium graminearum [9].

Source of the values: ChEMBL document CHEMBL3045119, “Synthesis and fungicidal activity of novel aminophenazine-1-carboxylate derivatives” (J Agric Food Chem, 2010).
